# From PubChem BioAssay
# Compounds with a hit are over-represented: about 1.6% of the library has one in this group of screens.
# GSTO1 inh = GSTO1 inhibition, counter-screen for RBBP9 inhibitors. inhibition, % at 5.96 µM. recombinant GSTO1, activity-based probe fluorescence polarization. AID 1974. 300,000 tested, 1.1% active;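 active means inhibition above the campaign mean inhibition plus 3 SD, cut at about 35% in these data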;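 further: 0% = GSTO1-1 with DMSO and 100% = wells lacking GSTO1-1 enzyme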
# PAD4 FP inh = inhibitors of human PAD4. recombinant PAD4, RCA probe fluorescence polarization. inhibition, % at 6.36 µM. 330,000 tested, 0.41% active. Q9UM07;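 active means percent inhibition above a cutoff equal to the mean of all tested compounds plus 3 SD, cut at about 15% in these data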;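 further: 0% = PAD4 with RCA probe and DMSO and 100% = probe without PAD4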
# GASC-1 inh = human JMJD2C demethylase inhibition; GST-JMJD2C(1-420) H3K9me3 demethylation, DELFIA europium; inhibition, % at 2.35 µM; 330,000 tested, 0.069% active;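 active means more than half of a compound's replicate wells show inhibition beyond 50%, single wells judged on their own value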;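 further: signal counts dimethyl H3K9 product captured on neutravidin plate; 0% = median of DMSO wells and 100% = 0.3 times that DMSO median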
# Target sequence (Q9H3R0 1-420 limits assumed): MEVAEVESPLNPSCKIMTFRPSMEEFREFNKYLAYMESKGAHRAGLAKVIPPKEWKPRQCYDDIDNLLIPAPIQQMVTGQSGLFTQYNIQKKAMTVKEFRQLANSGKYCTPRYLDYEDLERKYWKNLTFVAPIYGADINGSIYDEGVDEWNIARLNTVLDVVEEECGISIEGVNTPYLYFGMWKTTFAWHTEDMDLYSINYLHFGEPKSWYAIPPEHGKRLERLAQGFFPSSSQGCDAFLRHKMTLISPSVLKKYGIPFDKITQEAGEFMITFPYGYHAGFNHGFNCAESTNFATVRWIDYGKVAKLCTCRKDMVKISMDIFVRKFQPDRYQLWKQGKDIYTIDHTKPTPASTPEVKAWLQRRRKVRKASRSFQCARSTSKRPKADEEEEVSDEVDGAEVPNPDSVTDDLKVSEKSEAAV
# TDP2 absorb = blocks human TDP2 phosphodiesterase activity; inhibition, % at 12.8 µM; recombinant TDP2, T5PNP hydrolysis, p-nitrophenol absorbance 415 nm; 370,000 tested, 0.34% active; AID 720702;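 active means inhibition above the mean of all tested compounds plus 3 SD, set per campaign, cut at about 25% in these data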;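 further: 0% = DMSO with enzyme and 100% = buffer with substrate but no TDP2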
#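 Test system: human TDP2 enzyme; Input: 120 nM TDP2 per well; Buffer or medium: Mg2+-containing Tris-HCl buffer, pH 7.5; Reagent: 5 mM T5PNP; Dosing: 12.8 µM single point, 1% DMSO; Incubation: reaction 2 h, 37 °C; Detection: p-Nitrophenol epi absorbance; Read-out: % inhibition relative to enzyme-containing and enzyme-free wells; Replicates: single well per compound.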
# Apaf-1 inh = blocks human Apaf-1 apoptosome activity; reconstituted apoptosome caspase-3 activity, DEVD-Rh110 fluorescence; inhibition, % at 20 µM; 330,000 tested, 0.71% active; AID 489030; active means inhibition of at least 40% at 20 µM;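 further: plate controls were DMSO wells for no effect and DEVD-CHO caspase inhibitor wells for full effect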
#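 Assay system: Apoptosome proteins | Medium: pH 7.5 Hepes buffer with CHAPS, BSA, DTT | Also added: Cytochrome c and DEVD-Rh110 substrate | Times: 30 min plus 50 min, RT | Detection: Rhodamine 110 fluorescence at Ex 480/Em 540 nm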
# SUMO HTRF inh = blocks human SUMOylation mediated by UBC9; P63279; HTRF SUMOylation assay, SAE1/SAE2 + UBC9, in vitro; inhibition, % at 35 µM; 290,000 tested, 0.36% active; AID 2006; in the data active means inhibition above about 50%, passing the limit was not always enough
# Apaf-1 inh conf = Apaf-1 inhibition, single-dose confirmed. shares compounds with Apaf-1 inh. reconstituted apoptosome, caspase-3 DEVD-Rh110 fluorescence. inhibition, % at 20 µM. 1,800 tested, 25% active. AID 504614;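 active means mean inhibition of at least 40% at 20 µM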;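 further: plate controls were DMSO wells for no effect and DEVD-CHO caspase inhibitor control wells for full effect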
# Rh110 quench = Rh110 signal interference in Apaf-1 inhibitor counter-screen | shares compounds with Apaf-1 inh | Rh110 fluorescence interference, quenched caspase reaction | activation (fluorescence interference), % at 20 µM | 1,800 tested, under 10 active | AID 504615;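 active means signal rise of 40% or more at 20 µM, treated as a fluorescence artifact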
# Fluor interf inh = shows fluorescence interference in the Apaf-1 inhibitor assay format; shares compounds with Apaf-1 inh; fluorescence interference counterscreen, Apaf-1 assay format; IC50, µM; 460 tested, under 10 active; AID 588538; call rule not given here
# Numbers without * were called inactive; ? = inconclusive; nt = no result given.
SMILES,GSTO1 inh,PAD4 FP inh,GASC-1 inh,TDP2 absorb,Apaf-1 inh,SUMO HTRF inh,Apaf-1 inh conf,Rh110 quench,others
Cc1ccc(CSc2nnc(-c3n[nH]c4c3CCC4)n2N)cc1,nt,nt,nt,14,nt,nt,nt,nt,
C=CCn1c(SCC(=O)N(CC)C2CCS(=O)(=O)C2)nnc1-c1ccccc1 (stereo not drawn),nt,-5,-4,6,61*,nt,36,-7,
Cn1c(=O)n(C)c2cc(/C=N/NC(=O)c3cc4cc(Br)ccc4o3)ccc21,6,-3,6,2,43*,?,11,-1,
O=C(Nc1ccc(Cl)cc1)N1CCSC1=NCc1ccccc1,8,-2,24,2,-6,21,nt,nt,
Cc1ccc(S(=O)(=O)N2CCN(C(=O)COC(=O)c3ccc([N+](=O)[O-])o3)CC2)c(C)c1,nt,-13,10,8,59*,nt,22,8,
CCCCNC1=CC(=O)C(=O)c2ccccc21,48*,-1,-3,16,96*,91*,84*,3,Fluor interf inh=>100
CCOC(=O)C(C(=O)OCC)c1cc(Br)c2noc3c2c1C(=O)c1ccccc1-3,30,1,3,6,89*,87*,74*,-7,Fluor interf inh=>100
CCc1ccc2nc(NC(=O)CSCc3c(C)noc3C)sc2c1,4,3,-5,-2,46*,-15,29,5,
NC1=Nc2cccc3cccc1c23,34,-3,-3,9,67*,28,11,8,
Nn1c(SCc2ccc([N+](=O)[O-])cc2)nnc1-c1cc(-c2ccccc2)n[nH]1,nt,nt,nt,-12,nt,nt,nt,nt,
COc1ccc2c(c1)-c1nc(/N=C/c3ccc(O)cc3)sc1CC2,3,1,5,17,nt,86,nt,nt,
CC1(OC(=O)c2ccc(Cl)nc2)C(=O)C=C2C=C(C3CC3)OC=C2C1=O (stereo not drawn),24,14,2,nt,-7,nt,nt,nt,
O=C(NCc1ccc(F)c(F)c1)C1C2C=CC3(CN(Cc4ccccc4)C(=O)C13)O2 (stereo not drawn),nt,nt,nt,-3,nt,nt,nt,nt,
O=C(NC1CCCC1)c1ccc2nc[nH]c2c1,3,-5,-8,4,-8,10,nt,nt,
COc1ccccc1C=NNC(=O)NN=Cc1ccccc1OC,nt,nt,nt,-2,nt,nt,nt,nt,
COc1ccc(C2C(C(=O)c3ccco3)=C(O)C(=O)N2CCCn2ccnc2)c(OC)c1 (stereo not drawn),24,-4,-9,17,57*,31,4,-16,
N#Cc1c(NCCO)nc(NCc2ccccc2)c2c1CCN(Cc1ccccc1)C2,18,-2,1,nt,60*,39,25,12,
CC(C)c1cc(C(C)C)c(S(=O)(=O)N2CCC(C(=O)NCC3COCCO3)CC2)c(C(C)C)c1 (stereo not drawn),nt,nt,nt,-2,nt,nt,nt,nt,
CCOc1ccc2nc(N(CCN(C)C)C(=O)c3ccc4c(c3)CCCC4)sc2c1,3,2,-42,nt,55*,9,14,-1,
CC(=O)Nc1cccc(C(=O)NC(C)c2ccc(-n3ccnc3)cc2)c1 (stereo not drawn),4,-1,10,6,41*,14,35,3,
O=C1CSc2ccc(C(=O)N3CCCC(C(=O)N4CCN(c5ccc(F)cc5)CC4)C3)cc2N1 (stereo not drawn),nt,nt,nt,-6,nt,nt,nt,nt,
CCC(=O)N1N=C(c2cccs2)CC1c1ccc(C)cc1 (stereo not drawn),0,0,11,4,22,21,nt,nt,
Cn1c(/C=N/O)nc2ccccc21,9,-2,-9,3,-15,21,nt,nt,
COc1cccc(CNc2cccc3cccnc23)c1O,26,-3,-8,9,71*,63,14,-7,
CCCCNS(=O)(=O)/C=C/c1ccc(OC)cc1CNC(=O)OC(C)(C)C,nt,nt,nt,-8,nt,nt,nt,nt,
Cc1ccc(O)c(CNc2cccc3cccnc23)c1,21,-5,23,6,93*,76,38,4,
